PDI inh: inhibitors of human protein disulfide isomerase; P07237; PDI insulin aggregation turbidity, A650, 90 min; inhibition, % at 10 µM; 0.052% of 350,000 active; AID 588391;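 active = mean inhibition across replicates of 30% or more, whatever share of single replicates reach that level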
Target sequence (P07237 whole entry, looked up): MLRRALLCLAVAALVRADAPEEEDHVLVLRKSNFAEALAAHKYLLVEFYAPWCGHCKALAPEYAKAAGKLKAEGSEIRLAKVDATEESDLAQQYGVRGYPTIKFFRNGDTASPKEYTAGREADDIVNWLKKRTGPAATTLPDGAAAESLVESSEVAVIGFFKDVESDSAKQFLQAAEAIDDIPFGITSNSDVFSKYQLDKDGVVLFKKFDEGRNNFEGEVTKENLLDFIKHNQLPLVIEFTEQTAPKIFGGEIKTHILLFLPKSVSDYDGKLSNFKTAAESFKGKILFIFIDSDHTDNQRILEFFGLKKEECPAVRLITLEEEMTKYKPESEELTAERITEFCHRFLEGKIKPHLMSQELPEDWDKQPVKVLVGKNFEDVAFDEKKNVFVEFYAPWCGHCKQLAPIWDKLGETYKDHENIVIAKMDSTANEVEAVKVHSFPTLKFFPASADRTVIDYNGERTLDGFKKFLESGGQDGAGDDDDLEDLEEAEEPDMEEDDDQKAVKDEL
SIRT5 inh: inhibitors of human sirtuin-5 desuccinylase. AID 652115. Purified SirT5, succinyl-peptide AMC, trypsin-coupled fluorescence. inhibition, % at 15 µM. 1.1% of 330,000 active; in the data active = inhibition above about 15%
INS-1E GSIS act: GLuc luminescence reporter in INS-1E cells, primary screen for activators of glucose-dependent secretion of insulin | INS-1E GLuc reporter insulin secretion, 2-3 h | AID 743287 | activation, % at 16.6 µM | 0.61% of 370,000 active;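 active = lowest replicate activation of at least 40%, so every replicate reaches that level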;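 note: 0% = median of neutral control wells and 100% = median of IBMX positive control wells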
S100A4 MyoIIA: blocks human S100A4 binding to myosin IIA peptide. P26447. AID 652163. S100A4/TAMRA-MyoIIA peptide fluorescence polarization. 0.14% of 360,000 active. inhibition, % at 10.7 µM;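 active = mean inhibition of at least 70% across replicates, with every replicate also reaching that level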
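Test system: S100A4 monomer protein; Medium: HEPES pH 7.2 with CaCl2, KCl, NaCl, DTT, Triton; Probe or stimulus: TAMRA-labelled myosin IIA heavy-chain peptide probe, 5 nM; Doses: one dose per compound; Times: polarization read 5 min after assay mix addition, stable 5–60 min; Benchmarks: neutral control DMSO, positive control TFP.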
ERp5 block: inhibitors of human ERp5. Q15084. ERp5 insulin aggregation, absorbance 650 nm, 90 min. inhibition, % at 9.99 µM. 0.05% of 350,000 active;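 active = mean replicate inhibition above about 25%, with every replicate also reaching it, limit read from the data, passing the limit was not always enough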
Starred values were filed as active, the others as inactive. Shown are actives, neighbours in structure and some others; about 1.5% of the full set was active somewhere.

How did CCOC(=O)c1nccnc1C(=O)Nc1cccc(C(F)(F)F)c1 do in these assays?
PDI inh: 4; SIRT5 inh: 3; INS-1E GSIS act: 6; S100A4 MyoIIA: 3; ERp5 block: 3

How did Cc1noc(C)c1S(=O)(=O)Nc1ccc2c(c1)C(=O)N([C@H](C)CO)C[C@@H](C)[C@H](CN(C)Cc1ccc(C(F)(F)F)cc1)OCCCC[C@@H](C)O2 do in these assays?
SIRT5 inh: 24*; INS-1E GSIS act: -15; S100A4 MyoIIA: -3; ERp5 block: 0

How did O=C(OC1CCOC1=O)c1cc(-c2cccs2)nc2ccccc12 (stereo not drawn) do in these assays?
PDI inh: 1; SIRT5 inh: -21; INS-1E GSIS act: 59*; S100A4 MyoIIA: 0; ERp5 block: -1

What do the screens show for `CN1C(=O)c2cc(NC(=O)Cc3cccs3)ccc2OC[C@H]2O[C@H](CC(=O)NCCCN3CCOCC3)CC[C@H]21`?
SIRT5 inh: -5; INS-1E GSIS act: 14; S100A4 MyoIIA: -5; ERp5 block: 1

How did Cc1nc2ccccc2c2oc(C(=O)N3CCN(C4CCCCC4)CC3)cc12 do in these assays?
INS-1E GSIS act: -8; S100A4 MyoIIA: 0; ERp5 block: 1

How did C[C@@H]1CCCCO[C@@H](CN(C)C(=O)c2ccccc2)[C@@H](C)CN([C@@H](C)CO)C(=O)c2cc(NS(=O)(=O)c3ccc(F)cc3)ccc2O1 do in these assays?
SIRT5 inh: 4; INS-1E GSIS act: -4; S100A4 MyoIIA: -1; ERp5 block: -9

How did CC(C)(C)c1ccc(OCC(=O)Nc2ccc(-c3nc4cccnc4o3)cc2)cc1 do in these assays?
PDI inh: -2; INS-1E GSIS act: 106*

How did CCNC(=O)[C@H]1[C@H](CO)[C@H]2Cn3c(ccc(/C=C/c4ccccc4)c3=O)[C@@H]1N2C(C)=O do in these assays?
SIRT5 inh: -91; INS-1E GSIS act: -1; S100A4 MyoIIA: -27; ERp5 block: 1

How did O=C(COc1nncc2ccccc12)NCC(F)(F)F do in these assays?
PDI inh: -2; SIRT5 inh: -3; INS-1E GSIS act: 44*; S100A4 MyoIIA: 0; ERp5 block: -3

How did O=c1cc(-c2cccc(Br)c2)nc(-c2ccccc2F)o1 do in these assays?
PDI inh: -2; INS-1E GSIS act: 46*

Results for COc1ccc(OCCOc2ccc(S(=O)(=O)N3CCCC3)cc2[N+](=O)[O-])cc1 ?
PDI inh: 1; SIRT5 inh: 27*; INS-1E GSIS act: -3; S100A4 MyoIIA: 6; ERp5 block: 1

What do the screens show for `COc1cc(=O)[nH]c(SC(C)C(=O)Nc2nc3c(s2)CCCC3)n1` (stereo not drawn)?
PDI inh: -4; SIRT5 inh: -3; INS-1E GSIS act: -3; S100A4 MyoIIA: -4; ERp5 block: 2

What do the screens show for `O=C(NNC(=O)c1ccc(-c2ccccc2)cc1)c1ccccc1`?
PDI inh: -16; SIRT5 inh: -1; INS-1E GSIS act: 0; S100A4 MyoIIA: 2; ERp5 block: -5

What do the screens show for `CCCCCCCCN1[C@@H](CC(=O)O)c2cc(C(F)(F)F)ccc2S1(=O)=O`?
PDI inh: 0; SIRT5 inh: 40*; INS-1E GSIS act: -4; S100A4 MyoIIA: 2; ERp5 block: -6

What do the screens show for `CO[C@@H](CN(C)Cc1cc(F)ccc1F)[C@H](C)CN(C(=O)Nc1ccc(F)cc1)[C@H](C)CO`?
SIRT5 inh: -1; INS-1E GSIS act: -10; S100A4 MyoIIA: 19; ERp5 block: 3

What do the screens show for `C[C@@H]1CN([C@@H](C)CO)C(=O)c2cc(NS(=O)(=O)c3ccccc3)ccc2O[C@@H]1CN(C)Cc1ccc(-c2ccccc2)cc1`?
SIRT5 inh: 18*; INS-1E GSIS act: -15; S100A4 MyoIIA: -6; ERp5 block: -3

What do the screens show for `Cc1nc(NC(=O)C2CC2)sc1C`?
PDI inh: -4; SIRT5 inh: 22*; INS-1E GSIS act: 8; S100A4 MyoIIA: -4; ERp5 block: 1

What do the screens show for `COc1ncc(-c2ccc(N3C(c4ccsc4)=Cc4ccc(F)cc4C3CC(=O)c3ccco3)cc2)cn1` (stereo not drawn)?
SIRT5 inh: -3; INS-1E GSIS act: 12; S100A4 MyoIIA: 1; ERp5 block: 2

Screening results from PubChem.
